Assays:
[1] = ref FDA label; cited from earlier work
Free = format: in vivo, mice; details: SCID/beige, mouse, plasma, oral, 5 mg/kg
ALK(G1202R) = details: cited from earlier work
[2] = patients; ref FDA label; cited from earlier work
[3] = Pharmacokinetic/pharmacodynamic analysis of phospho-ALK; format: in vivo, mice; details: SCID/beige, mouse, plasma, oral
[4] = target: EML4-ALK G1202R/L1196M fusion phosphorylation (Homo sapiens, UniProt Q9HC35+Q9UM73, G1202R/L1196M); test: as above; format: in vivo, mice; details: mouse, read-out: phosphorylation inhibition of EML4-ALK G1202R/L1196M fusion
[5] = Pharmacokinetics and brain distribution after repeat oral administration; format: in vivo; details: male Sprague Dawley rats; single oral administration
Outline: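 Male Sprague Dawley rats received 10 mg/kg orally once daily for 7 consecutive days. Plasma concentration profiles were determined on days 1 and 7. On day 7, terminal samples of plasma, cerebrospinal fluid and brain tissue were collected 1, 4 and 24 h postdose and analyzed by LC/MS-MS. Brain tissue levels were compared with plasma levels.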

| concentration at 12 h (Free) [nM] | concentration at 2 h [3] [nM] | inhibition at 0.0195 µM [4] [%] | absorption [5] | elimination half-life [5] | Compound | plasma protein binding [1] [%] | unbound exposure necessary for maximum antitumor efficacy (ALK(G1202R); preclinical ALK(G1202R) xenograft model) [nmol/L] | EC90 (ALK(G1202R); read-out: EC90 unbound exposure for inhibition of ALK(G1202R) phosphorylation, preclinical xenograft model) [µM] | AUC0–24h [2] [ng·h/mL] | Cave unbound exposure [2] |
| --- | --- | --- | --- | --- | --- | --- | --- | --- | --- | --- |
| 358 | – | – | – | – | C[C@H]1Oc2cc(cnc2N)-c2c(nn(C)c2C#N)CN(C)C(=O)c2ccc(F)cc21 [Lorlatinib, lorlatinib] | 66 | […] | […] | 5650 | approximately 155 nmol/L |
| – | 19.5 | > 90 | rapid absorption | long elimination half-life | CC1(C)COc2ccc(F)cc2CN2c3nc4c(cnn4cc3OC[C@H]2C(F)F)C(=O)N1 [TPX-0131, (4S)-4-(difluoromethyl)-8-fluoro-13,13-dimethyl-3,4,13,14-tetrahydro-6H-18,1-(metheno)[1,4]oxazino[3,4-i]pyrazolo[4,3-f][1,4,8,10]benzoxatriazacyclotridecin-15(12H)-one] | – | – | – | – | – |

— paper PMC9398166 (Molecular Cancer Therapeutics, 2021)
